Measurements published in ChEMBL document CHEMBL5649170, “Sustained microglial depletion with CSF1R inhibitor impairs parenchymal plaque development in an Alzheimer's disease model” (Nat Commun, 2019).

Experiments:
[1] = target: G protein-coupled receptor kinase 3 (Homo sapiens, UniProt P35626); assay: Inhibition of ADRBK2 (unknown origin)
[2] = test system: Mus musculus; assay: Effect on APP processing pathway in 5XFAD mouse assessed as C-terminal PS1 protein signal intensity in cortex at 1200 ppm administered as rodent starting from 1.5 months and measured after 7 months (reference value: 42.868 to 145.444 %); assay type: functional; details: route po, time 5.5 months, 4015 h
[3] = test system: Mus musculus; assay: Antialzheimer activity in 5XFAD mouse assessed as number of Iba1 positive cells per FOV in […] cortex at 1200 ppm administered as rodent chow starting from 1.5 months to 4 months followed by compound removal and measured after 1 months by immunolabelling based confocal microscopic analysis (reference value: 210 to 529); assay type: functional; details: route po, time 2.5 months, 1825 h
How it was run: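 For the repopulation paradigm, 5xFAD mice ate 1200 ppm PLX5622 chow from 1.5 to 4 months of age. Inhibitor chow was then withdrawn, and brains were examined one month later. Sections were stained with Thio-S and immunolabeled for IBA1, then analysed by confocal microscopy in cortical regions.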

[4] = Effect on Dync1i1 gene expression in wildtype mouse hippocampus assessed as percent change in Reads Per kilo base per Million mapped reads at 1200 ppm administered as rodent chow starting from 1.5 months and measured after 7 months by RNA-Seq analysis (reference value: 96.347 to 105.024 %); assay type: functional; details: route po, time 5.5 months, 4015 h
[5] = Clearance in female rat at 1.13 mg/kg, iv administered as single dose; assay type: ADME, organism-based; details: in vivo
[6] = target: MAP/microtubule affinity-regulating kinase 3 (Homo sapiens, UniProt P27448); assay: Inhibition of MARK3 (unknown origin)
[7] = test system: Mus musculus; assay: Antialzheimer activity in 5XFAD mouse assessed as ApoE immunoreactivity by measuring APP volume per number of Thio-S positive deposits at 1200 ppm administered as rodent chow starting from 1.5 months and measured after 7 months by immunolabeling based confocal microscopic analysis (reference value: 6.415 to 29.760 microm3); assay type: functional; details: route po, time 5.5 months, 4015 h
[8] = test system: Mus musculus; assay: Effect on APP processing pathway in wildtype mouse assessed as C-terminal PS1 protein signal intensity in cortex at 1200 ppm administered as rodent starting from 1.5 months and measured after 7 months (reference value: 5.248 to 133.048 %); assay type: functional; details: route po, time 5.5 months, 4015 h
[9] = target: Serine/threonine-protein kinase pim-1 (Homo sapiens, UniProt P11309); assay: Inhibition of PIM1 (unknown origin)
[10] = target: Death-associated protein kinase 3 (Homo sapiens, UniProt O43293); assay: Inhibition of DAPK3 (unknown origin)
[11] = target: AMP-activated protein kinase (AMPK) alpha-1/beta-1/gamma-1 (Homo sapiens, UniProt P54619+Q13131+Q9Y478); assay: Inhibition of AMPK_A1/B1/G1 (unknown origin); assay type: protein-complex assay
[12] = test system: Mus musculus; assay: Antialzheimer activity in 5XFAD mouse assessed as time spent in open arm at 1200 ppm administered as rodent chow for 10 to 24 weeks by Elevated plus maze test (reference value: 34.1 to 208.9 sec); assay type: functional; details: route po, time 10-24 weeks
[13] = target: Serine/threonine-protein kinase Nek9 (Homo sapiens, UniProt Q8TD19); assay: Inhibition of NEK9 (unknown origin)
[14] = Toxicity in wildtype mouse assessed as number of open arm entries at 1200 ppm administered as rodent chow for 10 to 24 weeks by Elevated plus maze test (reference value: 7 to 29); details: in vivo, po, time 10-24 weeks
[15] = target: Serine/threonine-protein kinase MRCK beta (Homo sapiens, UniProt Q9Y5S2); assay: Inhibition of CDC42_BPB (unknown origin)
[16] = Effect on ccl6 gene expression in wild type mouse thalamus at 1200 ppm administered as rodent chow starting from 1.5 months and measured after 7 months by RNA-Seq analysis (reference value: 0.647 to 1.238 RPKM); assay type: functional; details: route po, time 5.5 months, 4015 h
[17] = Drug concentration in mouse brain at 300 ppm administered as rodent chow for 14 days; assay type: ADME, tissue-based; details: route po, time 14 day, read-out: Ct
[18] = target: Mitogen-activated protein kinase 13 (Homo sapiens, UniProt O15264); assay: Inhibition of MAPK13 (unknown origin)
[19] = Toxicity in wildtype mouse assessed as time spent in perimeter zone at 1200 ppm administered as rodent chow for 10 to 24 weeks by Open field test (reference value: 223.8 to 267.6 sec); details: in vivo, po, time 10-24 weeks
[20] = target: Tyrosine-protein kinase JAK2 (Homo sapiens, UniProt O60674); assay: Inhibition of JAK2 (unknown origin)
[21] = Effect on Spi1 gene expression in wild type mouse cortex at 1200 ppm administered as rodent chow starting from 1.5 months and measured after 7 months by RNA-Seq analysis (reference value: 1.059 to 1.887 RPKM); assay type: functional; details: route po, time 5.5 months, 4015 h
[22] = target: T1, Macrophage colony-stimulating factor 1 receptor (Mus musculus) (UniProt P09581); assay: In vivo inhibition of CSF1R in wildtype mouse assessed as number of S100bteta positive cells per FOV in somatosensory cortex at 1200 ppm administered as rodent chow for 10 to 24 weeks by immunolabelling based confocal microscopic analysis (reference value: 14 to 342); assay type: functional; details: route po, time 10-24 weeks
T1 sequence (whole entry): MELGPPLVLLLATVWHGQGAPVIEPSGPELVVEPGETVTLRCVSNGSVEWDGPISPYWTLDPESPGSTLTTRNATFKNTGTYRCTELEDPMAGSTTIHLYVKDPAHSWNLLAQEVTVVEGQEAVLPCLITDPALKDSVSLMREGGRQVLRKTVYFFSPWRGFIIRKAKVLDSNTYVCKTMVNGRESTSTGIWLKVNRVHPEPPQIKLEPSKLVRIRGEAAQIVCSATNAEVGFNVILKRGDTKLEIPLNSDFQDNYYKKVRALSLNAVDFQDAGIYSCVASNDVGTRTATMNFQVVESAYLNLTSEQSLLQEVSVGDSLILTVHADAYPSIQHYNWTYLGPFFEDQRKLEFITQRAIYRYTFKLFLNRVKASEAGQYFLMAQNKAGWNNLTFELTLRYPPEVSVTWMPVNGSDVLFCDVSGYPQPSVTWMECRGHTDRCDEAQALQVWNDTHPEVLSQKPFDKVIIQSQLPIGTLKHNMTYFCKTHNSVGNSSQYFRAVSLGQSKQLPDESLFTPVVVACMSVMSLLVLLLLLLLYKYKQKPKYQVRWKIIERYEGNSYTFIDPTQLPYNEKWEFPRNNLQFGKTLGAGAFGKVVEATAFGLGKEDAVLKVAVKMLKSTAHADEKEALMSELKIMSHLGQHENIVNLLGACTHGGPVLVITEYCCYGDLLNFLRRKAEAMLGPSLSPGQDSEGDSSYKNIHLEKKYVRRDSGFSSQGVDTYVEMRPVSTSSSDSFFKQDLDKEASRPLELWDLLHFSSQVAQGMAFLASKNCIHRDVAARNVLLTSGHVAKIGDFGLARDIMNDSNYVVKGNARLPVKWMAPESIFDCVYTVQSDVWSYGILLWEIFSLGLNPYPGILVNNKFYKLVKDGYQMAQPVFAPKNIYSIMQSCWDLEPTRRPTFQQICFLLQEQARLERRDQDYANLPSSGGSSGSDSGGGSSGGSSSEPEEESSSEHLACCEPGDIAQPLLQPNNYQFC

[23] = Prevention of Dync1i1 gene downregulation in 5XFAD mouse hippocampus assessed as percent change in Reads Per kilo base per Million mapped reads at 1200 ppm administered as rodent chow starting from 1.5 months and measured after 7 months by RNA-Seq analysis (reference value: 65.184 to 88.242 %); assay type: functional; details: route po, time 5.5 months, 4015 h

Sequence of Serine/threonine-protein kinase Nek9 (Q8TD19 whole entry): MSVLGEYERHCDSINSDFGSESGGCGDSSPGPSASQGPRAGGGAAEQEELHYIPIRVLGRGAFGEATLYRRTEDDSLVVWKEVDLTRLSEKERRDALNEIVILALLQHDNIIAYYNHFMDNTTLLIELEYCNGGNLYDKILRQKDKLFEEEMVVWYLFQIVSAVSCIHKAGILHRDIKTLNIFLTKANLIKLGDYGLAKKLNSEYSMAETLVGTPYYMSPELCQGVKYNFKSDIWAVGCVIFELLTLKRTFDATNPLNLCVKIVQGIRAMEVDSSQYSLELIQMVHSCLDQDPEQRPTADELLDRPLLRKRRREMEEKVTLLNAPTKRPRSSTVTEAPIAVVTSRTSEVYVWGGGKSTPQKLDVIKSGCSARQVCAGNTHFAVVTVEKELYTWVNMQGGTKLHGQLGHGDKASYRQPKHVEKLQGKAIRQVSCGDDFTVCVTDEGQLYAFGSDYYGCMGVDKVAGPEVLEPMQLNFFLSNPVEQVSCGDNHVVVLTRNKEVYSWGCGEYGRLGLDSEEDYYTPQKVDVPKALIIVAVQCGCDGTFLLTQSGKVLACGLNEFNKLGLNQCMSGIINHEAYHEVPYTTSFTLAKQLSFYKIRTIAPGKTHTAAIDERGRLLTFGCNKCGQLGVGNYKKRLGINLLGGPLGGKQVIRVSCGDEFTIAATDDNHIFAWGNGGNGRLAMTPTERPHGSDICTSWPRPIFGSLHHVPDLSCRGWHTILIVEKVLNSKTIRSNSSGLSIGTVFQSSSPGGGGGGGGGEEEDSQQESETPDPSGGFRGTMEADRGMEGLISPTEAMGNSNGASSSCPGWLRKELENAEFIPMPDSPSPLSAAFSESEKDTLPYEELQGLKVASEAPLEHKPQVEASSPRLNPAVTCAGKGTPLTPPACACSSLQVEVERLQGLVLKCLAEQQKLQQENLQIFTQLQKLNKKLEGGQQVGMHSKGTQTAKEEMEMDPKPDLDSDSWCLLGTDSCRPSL
Sequence of Mitogen-activated protein kinase 13 (O15264 whole entry): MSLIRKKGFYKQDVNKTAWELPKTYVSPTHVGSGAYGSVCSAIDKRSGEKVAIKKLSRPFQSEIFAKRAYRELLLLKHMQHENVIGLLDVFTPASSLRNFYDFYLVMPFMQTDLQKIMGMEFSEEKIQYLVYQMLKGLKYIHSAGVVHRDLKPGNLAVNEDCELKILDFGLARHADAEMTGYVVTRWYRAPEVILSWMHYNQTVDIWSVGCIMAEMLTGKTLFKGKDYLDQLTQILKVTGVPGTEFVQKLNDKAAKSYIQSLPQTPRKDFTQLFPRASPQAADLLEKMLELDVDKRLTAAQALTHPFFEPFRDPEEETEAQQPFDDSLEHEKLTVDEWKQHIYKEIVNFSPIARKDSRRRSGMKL
Sequence of Death-associated protein kinase 3 (O43293 whole entry): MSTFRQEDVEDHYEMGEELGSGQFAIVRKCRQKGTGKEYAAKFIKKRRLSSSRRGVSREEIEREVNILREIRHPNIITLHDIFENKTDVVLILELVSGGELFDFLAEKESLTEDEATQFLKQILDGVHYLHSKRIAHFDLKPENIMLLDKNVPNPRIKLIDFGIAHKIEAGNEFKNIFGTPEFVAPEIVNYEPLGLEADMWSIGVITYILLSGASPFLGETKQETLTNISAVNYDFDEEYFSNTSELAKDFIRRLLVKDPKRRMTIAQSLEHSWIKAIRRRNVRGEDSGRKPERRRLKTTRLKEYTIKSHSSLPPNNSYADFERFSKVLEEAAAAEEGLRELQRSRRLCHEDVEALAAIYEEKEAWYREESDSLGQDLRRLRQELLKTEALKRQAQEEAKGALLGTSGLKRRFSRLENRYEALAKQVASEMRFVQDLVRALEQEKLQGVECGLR
Sequence of Serine/threonine-protein kinase pim-1 (P11309 whole entry): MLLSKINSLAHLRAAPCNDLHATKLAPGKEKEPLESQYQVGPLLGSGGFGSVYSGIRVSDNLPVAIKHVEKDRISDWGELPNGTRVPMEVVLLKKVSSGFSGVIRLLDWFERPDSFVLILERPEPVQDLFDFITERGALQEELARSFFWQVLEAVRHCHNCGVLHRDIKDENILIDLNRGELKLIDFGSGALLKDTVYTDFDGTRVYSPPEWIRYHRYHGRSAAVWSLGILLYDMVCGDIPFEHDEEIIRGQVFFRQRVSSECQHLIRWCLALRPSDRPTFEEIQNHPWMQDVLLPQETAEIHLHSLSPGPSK
Sequence of G protein-coupled receptor kinase 3 (P35626 whole entry): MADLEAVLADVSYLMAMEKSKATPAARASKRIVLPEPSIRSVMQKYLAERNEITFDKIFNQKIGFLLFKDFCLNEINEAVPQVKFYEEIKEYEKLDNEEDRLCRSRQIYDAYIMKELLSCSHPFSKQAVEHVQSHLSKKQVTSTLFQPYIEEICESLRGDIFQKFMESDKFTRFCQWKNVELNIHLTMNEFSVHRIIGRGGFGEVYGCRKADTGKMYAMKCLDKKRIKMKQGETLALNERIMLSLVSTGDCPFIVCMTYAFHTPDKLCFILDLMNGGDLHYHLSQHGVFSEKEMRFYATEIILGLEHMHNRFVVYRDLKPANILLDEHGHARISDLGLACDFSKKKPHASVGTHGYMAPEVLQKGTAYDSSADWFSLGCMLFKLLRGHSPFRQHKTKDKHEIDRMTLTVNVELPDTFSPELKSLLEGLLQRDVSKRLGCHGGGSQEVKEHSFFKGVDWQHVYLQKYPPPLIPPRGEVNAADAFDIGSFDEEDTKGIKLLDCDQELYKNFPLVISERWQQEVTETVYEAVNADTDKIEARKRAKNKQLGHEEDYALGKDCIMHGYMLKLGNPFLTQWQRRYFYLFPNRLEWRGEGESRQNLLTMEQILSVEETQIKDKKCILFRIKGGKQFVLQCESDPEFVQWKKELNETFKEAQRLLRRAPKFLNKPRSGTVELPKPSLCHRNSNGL
Sequence of MAP/microtubule affinity-regulating kinase 3 (P27448 whole entry): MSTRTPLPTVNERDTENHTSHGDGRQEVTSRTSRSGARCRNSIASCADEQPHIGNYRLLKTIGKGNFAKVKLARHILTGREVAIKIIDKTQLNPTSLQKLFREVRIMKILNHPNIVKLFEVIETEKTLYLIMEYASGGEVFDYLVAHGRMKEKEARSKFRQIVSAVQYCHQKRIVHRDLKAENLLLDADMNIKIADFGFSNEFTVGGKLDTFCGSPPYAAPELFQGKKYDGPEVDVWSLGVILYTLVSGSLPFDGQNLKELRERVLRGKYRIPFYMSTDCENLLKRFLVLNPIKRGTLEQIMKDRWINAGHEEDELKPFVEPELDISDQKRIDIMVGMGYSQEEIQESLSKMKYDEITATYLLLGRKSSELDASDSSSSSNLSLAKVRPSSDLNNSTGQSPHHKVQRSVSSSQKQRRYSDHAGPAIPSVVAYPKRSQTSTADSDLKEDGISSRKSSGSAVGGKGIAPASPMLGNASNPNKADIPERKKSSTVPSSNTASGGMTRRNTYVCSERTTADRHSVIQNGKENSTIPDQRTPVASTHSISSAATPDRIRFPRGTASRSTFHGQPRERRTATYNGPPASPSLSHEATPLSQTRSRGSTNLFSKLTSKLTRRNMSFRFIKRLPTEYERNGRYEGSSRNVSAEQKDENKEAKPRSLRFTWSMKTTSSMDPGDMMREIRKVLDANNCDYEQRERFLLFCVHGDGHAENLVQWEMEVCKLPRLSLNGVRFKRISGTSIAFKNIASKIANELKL
Sequence of AMP-activated protein kinase (AMPK) alpha-1/beta-1/gamma-1 (P54619 whole entry): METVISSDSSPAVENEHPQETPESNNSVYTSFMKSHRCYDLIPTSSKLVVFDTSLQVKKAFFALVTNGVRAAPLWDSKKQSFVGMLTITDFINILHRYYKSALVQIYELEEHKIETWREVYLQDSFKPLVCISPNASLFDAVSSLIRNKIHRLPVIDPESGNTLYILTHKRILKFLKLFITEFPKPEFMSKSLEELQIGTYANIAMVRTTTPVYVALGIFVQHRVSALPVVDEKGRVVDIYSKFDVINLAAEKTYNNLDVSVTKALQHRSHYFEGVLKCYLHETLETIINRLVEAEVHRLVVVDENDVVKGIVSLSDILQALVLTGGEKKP
Sequence of AMP-activated protein kinase (AMPK) alpha-1/beta-1/gamma-1 (Q9Y478 whole entry): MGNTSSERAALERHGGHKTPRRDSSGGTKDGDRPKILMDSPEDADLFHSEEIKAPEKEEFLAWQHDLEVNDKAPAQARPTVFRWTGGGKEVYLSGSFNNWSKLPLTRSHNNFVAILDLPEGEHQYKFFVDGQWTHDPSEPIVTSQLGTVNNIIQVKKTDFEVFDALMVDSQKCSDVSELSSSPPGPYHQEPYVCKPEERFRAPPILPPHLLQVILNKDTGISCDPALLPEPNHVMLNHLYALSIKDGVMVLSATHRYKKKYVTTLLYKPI
Sequence of AMP-activated protein kinase (AMPK) alpha-1/beta-1/gamma-1 (Q13131 whole entry): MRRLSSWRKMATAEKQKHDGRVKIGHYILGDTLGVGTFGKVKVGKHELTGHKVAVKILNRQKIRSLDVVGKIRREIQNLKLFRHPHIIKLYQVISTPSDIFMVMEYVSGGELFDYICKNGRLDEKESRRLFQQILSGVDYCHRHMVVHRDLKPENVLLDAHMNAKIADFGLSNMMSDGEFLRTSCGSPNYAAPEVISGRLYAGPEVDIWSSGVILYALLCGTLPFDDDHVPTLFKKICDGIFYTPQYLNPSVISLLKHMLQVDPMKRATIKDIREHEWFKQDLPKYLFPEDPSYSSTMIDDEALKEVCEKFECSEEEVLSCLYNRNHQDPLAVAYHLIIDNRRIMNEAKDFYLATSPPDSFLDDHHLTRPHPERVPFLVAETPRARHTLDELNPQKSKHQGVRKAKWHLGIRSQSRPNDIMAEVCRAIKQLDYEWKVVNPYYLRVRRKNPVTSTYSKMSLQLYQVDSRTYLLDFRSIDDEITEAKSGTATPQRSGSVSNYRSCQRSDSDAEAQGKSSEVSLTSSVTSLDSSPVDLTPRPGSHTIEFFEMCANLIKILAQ

COc1ncc(F)cc1CNc1ccc(Cc2c[nH]c3ncc(C)cc23)c(F)n1 [PLX-5622]
IC50 [1]: > 1000 nM
Activity [2]: 12.015%
Activity [3]: 66
Activity [4]: 81.186%
clearance [5]: 3.7 mL/min/kg
IC50 [6]: > 1000 nM
Activity [7]: 10.459 um3
Activity [8]: 15.313%
IC50 [9]: > 1000 nM
IC50 [10]: > 1000 nM
IC50 [11]: > 1000 nM
Time [12]: 157.6 s
IC50 [13]: > 1000 nM
Activity [14]: 6
IC50 [15]: > 1000 nM
Activity [16]: 0 RPKM
concentration at 336 h [17]: 963 ng/mL
IC50 [18]: > 1000 nM
Time [19]: 178.5 s
IC50 [20]: > 1000 nM
Activity [21]: 0 RPKM
Activity [22]: 270
Activity [23]: 89.818%
